Assay results taken from ChEMBL document CHEMBL4033640, “Design, synthesis and biological evaluation of 3-substituted-2-oxindole hybrid derivatives as novel anticancer agents” (Eur J Med Chem, 2017).
Activity calls are given as the source filed them. The rule behind the calls is not given here.

Legend:
HT-29 = experiment: Antiproliferative activity against human HT-29 cells after 72 hrs by MTT assay; format: functional, cell-based; conditions: HT-29, 72 h
Summary of the method: (§1)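 Cells grown in DMEM with 10% FBS, penicillin G and streptomycin. 8 × 10³ cells per well, incubated overnight at 37 °C in 5% CO₂, then exposed to graded compound concentrations (from 10 mM DMSO stocks) in triplicate for 72 h. Viability measured by MTT. IC50 taken from dose-response curves, given as mean ± SE of at least three independent experiments run in triplicate.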

MCF7 = experiment: Antiproliferative activity against human MCF7 cells after 72 hrs by MTT assay; format: functional, cell-based; conditions: MCF7, 72 h; summary of the method: as §1
[1] = target: T1, Serine/threonine-protein kinase Nek2 (Homo sapiens) (UniProt P51955); experiment: Inhibition of recombinant human full-length N-terminal GST-tagged NEK2 expressed in baculovirus infected Sf9 insect cells at 1 uM using MBP as substrate after 30 mins by ADP-Glo reagent based luminescence assay
T1 sequence (whole entry): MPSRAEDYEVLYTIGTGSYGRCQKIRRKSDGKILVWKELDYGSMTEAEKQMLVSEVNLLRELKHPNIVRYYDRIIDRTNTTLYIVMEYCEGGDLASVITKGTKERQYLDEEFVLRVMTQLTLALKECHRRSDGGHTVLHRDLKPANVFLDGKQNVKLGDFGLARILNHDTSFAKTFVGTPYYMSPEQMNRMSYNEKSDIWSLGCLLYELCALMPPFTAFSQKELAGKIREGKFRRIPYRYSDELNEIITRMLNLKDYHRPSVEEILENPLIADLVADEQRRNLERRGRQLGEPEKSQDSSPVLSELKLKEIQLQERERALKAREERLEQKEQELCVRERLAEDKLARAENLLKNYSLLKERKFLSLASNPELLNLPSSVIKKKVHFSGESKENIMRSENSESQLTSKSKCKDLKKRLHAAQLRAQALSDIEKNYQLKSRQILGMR
Summary of the method: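 Nek2 activity measured with the bioluminescent ADP-Glo kinase assay, compounds at 1 µM final concentration. Percentage inhibition given as means ± SEM of two independent experiments performed in duplicate.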

HL-60 = experiment: Antiproliferative activity against human HL60 cells after 72 hrs by MTT assay; format: functional, cell-based; conditions: HL-60, 72 h
Jurkat [2] = experiment: Antiproliferative activity against human Jurkat cells after 72 hrs by MTT assay; format: functional, cell-based
Summary of the method: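 Cells exposed to graded compound concentrations (from 10 mM DMSO stocks) in triplicate for 72 h at 37 °C. Viability measured by MTT. IC50 taken from dose-response curves, given as mean ± SE of at least three independent experiments run in triplicate.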

RS4-11 = experiment: Antiproliferative activity against human RS4:11 cells after 72 hrs by MTT assay; format: functional, cell-based; conditions: RS4-11, 72 h
HeLa [3] = experiment: Antiproliferative activity against human HeLa cells after 72 hrs by MTT assay; format: functional, cell-based; summary of the method: as §1
CCRF-CEM = experiment: Antiproliferative activity against human CCRF-CEM cells after 72 hrs by MTT assay; format: functional, cell-based
HeLa [4] = experiment: Antiproliferative activity against human HeLa cells at 1 uM after 48 hrs in presence of 100 uM TOC by annexin-V staining based assay; format: functional, cell-based
Summary of the method: (§2)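 HeLa cells treated with compound at 1.0 µM for 48 h together with 100 µM N-acetyl-L-cysteine or DL-α-tocopherol acetate. Cell death measured by annexin-V assay with flow cytometry. Means ± S.E.M. of three independent experiments.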

PBL [5] = experiment: Cytotoxicity against resting human PBL assessed as reduction in cell viability after 72 hrs by MTT assay; format: cell-based
Summary of the method: (§3)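 PBL isolated from healthy donors' buffy coats by density-gradient centrifugation and held overnight in RPMI-1640 with 10% FBS. Non-adherent cells without PHA resuspended at 5 × 10⁵ cells/mL and treated for 72 h. Viability read by MTT. IC50 reported as mean ± SEM of two separate experiments.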

HeLa [6] = experiment: Induction of DNA damage in human HeLa cells assessed as increase in gamma-H2AX level at 0.5 to 1 uM after 24 hrs by Western blot analysis; format: functional, cell-based
Summary of the method: (§4)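 HeLa cells treated for 24 h and washed in ice-cold PBS. Cells lysed on ice for 30 min and lysate cleared at 15000 x g. 10 μg protein resolved by SDS-PAGE (7.5–15%) and blotted. Membranes blocked with 3% BSA, probed with antibodies to caspase-9 or γH2AX, detected by ECL. Bands quantified and normalized to β-actin, mean±SD of two gels.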

HeLa [7] = experiment: Induction of GSH depletion in human HeLa cells at 0.5 to 10 uM after 30 mins by CMFDA-probe based flow cytometry; format: functional, cell-based; conditions: in the assay text read “after 12 to 24 hrs” for “after 30 mins”
Summary of the method: (§5)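 Cells treated with compound for 12–24 h, harvested, then loaded with 5 µM CMFDA at 37 °C for 30 min. GSH-dependent fluorescence measured by flow cytometry. Means ± S.E.M. of three independent experiments.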

Jurkat [8] = experiment: Induction of mitochondrial membrane depolarization in human Jurkat cells at 10 to 100 nM after 12 to 24 hrs JC-1 staining based flow cytometry; format: functional, cell-based
Summary of the method: (§6)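 Cells treated at the indicated concentrations for the indicated times (12 and 24 h). Stained with JC-1 and analyzed by flow cytometry for dissipation of mitochondrial membrane potential.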

Jurkat [9] = experiment: Induction of GSH depletion in human Jurkat cells at 0.5 to 10 uM after 30 mins by CMFDA-probe based flow cytometry; format: functional, cell-based; conditions: in the assay text read “after 12 to 24 hrs” for “after 30 mins”; summary of the method: as §5
HeLa [10] = experiment: Cell cycle arrest in human HeLa cells assessed as decrease in G1 phase at 1 uM after 24 hrs by propidium iodide staining based flow cytometry; format: functional; parameters: scale not given: the % may be the effect or the level left
Summary of the method: (§7)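 5 × 10⁵ HeLa cells treated for 24 h at the indicated concentrations, then fixed in ice-cold 70% ethanol. Lysis buffer with RNase A and 0.1% Triton X-100 applied, cells stained with PI, and DNA content read by flow cytometry to give percentage of cells in each phase.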

HeLa [11] = experiment: Antiproliferative activity against human HeLa cells at 1 uM after 48 hrs in presence of 100 uM NAC by annexin-V staining based assay; format: functional, cell-based; summary of the method: as §2
PBL [12] = experiment: Cytotoxicity against PHA-stimulated human PBL assessed as reduction in cell viability after 72 hrs by MTT assay; format: cell-based
Summary of the method: as §3, with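 “cells” for “cells without PHA”, “cells/mL with 2.5 μg/mL PHA” for “cells/mL”, “given graded compound concentrations.” for “treated for 72 h.”, “MTT after 72 h.” for “MTT.”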

Jurkat [13] = experiment: Induction of apoptosis in human Jurkat cells at 100 nM after 24 to 48 hrs by annexin-V/FITC propidium iodide staining based flow cytometry; format: functional, cell-based
Summary of the method: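 Cells treated with compound at the indicated concentrations for 24 or 48 h, then double-stained with annexin V-FITC and PI. Phosphatidylserine exposure measured by flow cytometry. Means ± SEM of three independent experiments.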

HeLa [14] = experiment: Induction of apoptosis in human HeLa cells assessed as cleaved caspase-9 expression at 0.5 to 1 uM after 24 hrs by Western blot analysis; format: functional, cell-based; summary of the method: as §4
HeLa [15] = experiment: Induction of mitochondrial membrane depolarization in human HeLa cells at 0.5 to 1 uM after 12 to 24 hrs JC-1 staining based flow cytometry; format: functional, cell-based; summary of the method: as §6
HeLa [16] = experiment: Cell cycle arrest in human HeLa cells assessed as decrease in G1 phase at 0.5 to 1 uM after 24 hrs by propidium iodide staining based flow cytometry; format: functional; summary of the method: as §7

Row | SMILES | IC50 (HT-29) [nM] | IC50 (MCF7) [nM] | inhibition [1] [%] | IC50 (HL-60) [nM] | IC50 (Jurkat [2]) [nM] | IC50 (RS4-11) [nM] | IC50 (HeLa [3]) [nM] | IC50 (CCRF-CEM) [nM] | also measured
1 | C=C(Br)C(=O)Nc1ccc2c(c1)/C(=C\c1ccc(C)s1)C(=O)N2 | 300 | 4400 | 5 to 20 | 12 | 150 | 20 | 2000 | 1 | –
2 | C=C(Br)C(=O)Nc1ccc2c(c1)/C(=C\c1ccsc1)C(=O)N2 | 310 | 2100 | 5 to 20 | 770 | 56 | 190 | 2600 | 6 | –
3 | C#CC(=O)Nc1ccc2c(c1)/C(=C/c1ccc[nH]1)C(=O)N2 | 2300 | 3700 | 5 to 20 | 5800 | 340 | 70 | 4400 | 50 | Activity (HeLa [16]): inactive
4 | Nc1ccc2c(c1)C(=Cc1ccsc1)C(=O)N2 | – | – | – | – | – | > 10000 | – | > 10000 | –
5 | C=C(Br)C(=O)Nc1ccc2c(c1)CC(=O)N2 | 4400 | 3300 | 5 to 20 | 350 | 1100 | 220 | 4500 | 220 | –
6 | C=C(Br)C(=O)Nc1ccc2c(c1)/C(=C\c1cccs1)C(=O)N2 | 5500 | 2300 | 5 to 20 | 15 | 16 | 30 | 1800 | 10 | –
7 | C=C(Br)C(=O)Nc1ccc2c(c1)/C(=C/c1ccc(C)s1)C(=O)N2 | 560 | 3000 | 5 to 20 | 24 | 360 | 50 | 1600 | 9 | –
8 | C=C(Br)C(=O)Nc1ccc2c(c1)/C(=C/c1ccsc1)C(=O)N2 | 600 | 2800 | 5 to 20 | 350 | 190 | 190 | 3500 | 4 | –

Now those with a lower IC50 (RS4-11), led by results:

Row | IC50 (HT-29) [nM] | IC50 (MCF7) [nM] | inhibition [1] [%] | IC50 (HL-60) [nM] | IC50 (Jurkat [2]) [nM] | IC50 (RS4-11) [nM] | IC50 (HeLa [3]) [nM] | IC50 (CCRF-CEM) [nM] | SMILES | also measured
9 | 800 | 700 | 50 | 140 | 110 | 1 | 500 | 3 | C=C(Br)C(=O)Nc1ccc2c(c1)/C(=C/c1ccc[nH]1)C(=O)N2 | Activity (HeLa [4]): inactive; IC50 (PBL [5]): 1500 nM; Activity (HeLa [6]): Active; Activity (HeLa [7]): Active; Activity (Jurkat [8]): Active; Activity (Jurkat [9]): Active; Activity (HeLa [10]): 20%; Activity (HeLa [11]): Active; IC50 (PBL [12]): 830 to 850 nM; Activity (Jurkat [13]): Active; Activity (HeLa [14]): Active; Activity (HeLa [15]): Active
10 | 240 | 1700 | 5 to 20 | 230 | 210 | 2 | 1700 | 35 | C=C(Br)C(=O)Nc1ccc2c(c1)/C(=C/c1cccs1)C(=O)N2 | –
11 | 1200 | 2600 | 5 to 20 | 13 | 30 | 0.4 | 420 | 0.5 | C=C(Br)C(=O)Nc1ccc2c(c1)/C(=C/c1sccc1C)C(=O)N2 | –
12 | 330 | 2300 | 5 to 20 | 39 | 40 | 4 | 450 | 0.9 | C=C(Br)C(=O)Nc1ccc2c(c1)/C(=C\c1sccc1C)C(=O)N2 | Activity (HeLa [4]): inactive; IC50 (PBL [5]): 450 nM; Activity (HeLa [6]): Active; Activity (HeLa [7]): Active; Activity (Jurkat [8]): Active; Activity (Jurkat [9]): Active; Activity (HeLa [10]): 20%; Activity (HeLa [11]): Active; IC50 (PBL [12]): 1220 nM; Activity (Jurkat [13]): Active; Activity (HeLa [14]): Active; Activity (HeLa [15]): Active
